Experimental data gathered from unrelated publications.
Compare with care: the assays were run in different laboratories.
AXL: Tyrosine-protein kinase receptor UFO (AXL, Homo sapiens, UniProt P30530)

SMILES | target | assay | conditions | endpoint | result
C#Cc1n[nH]c2c(-c3cn(C(C)c4ccccn4)c(=O)[nH]c3=O)cc(F)cc12 (centres unmarked) | Tyrosine-protein kinase receptor UFO (AXL, Homo sapiens, UniProt P30530, R499C) | enzyme activity, inhibitor | 1 µM | inhibition | 67.6%
COc1ncccc1-c1cnn2ccc(N3CCN(C(=O)OC(C)C)CC3)nc12 | AXL | binding, competition with immobilised ligand | 1 µM | remaining binding | 100%
N#CC1(c2ccccn2)CCN(Cc2cc(C(=O)O)c(=O)n3ccccc23)CC1 | AXL | cell-free assay, competition with immobilised ligand | 1 µM | remaining binding | 91%
Nc1ncc(-c2nc(N3CCOCC3)nc(N3CCOCC3)n2)c(C(F)F)n1 | AXL | binding, competition with immobilised ligand | 10 µM | remaining binding | 91%
CC(C)(C)c1cc(C=C(C#N)C#N)cc(Br)c1O | AXL | enzyme activity, inhibitor | 0.5 µM | remaining activity | 103%
COc1cc(Nc2ncc(F)c(Nc3ccc4c(n3)NC(=O)C(C)(C)O4)n2)cc(OC)c1OC | AXL | binding, competition with immobilised ligand | 10 µM | inhibition | 100%
Cc1nn(C)cc1-c1nc2c(N3CCN(Cc4ccc(Cl)cc4)CC3)c(Cl)cnc2[nH]1 | AXL | binding, competition with immobilised ligand | 1 µM | remaining binding | 2.2%
Cn1cc(-c2cc(F)cc(N3CCn4c(cc5c4CCCC5)C3=O)c2CO)cc(Nc2ccc(N3CCN(C4COC4)CC3)cn2)c1=O | AXL | enzyme activity, inhibitor | 0.1 µM | inhibition | 12%
Cn1cncc1[C@](O)(COc1ccc(C#N)cc1-c1ccc(OC(F)(F)F)cc1)c1ccc(C#N)cc1 | AXL | cell-free assay, competition with immobilised ligand | 1 µM | remaining binding | 100%
O=c1[nH]c2ccccc2n1C1CCN(Cc2ccc(-c3[nH]c4cc5ncnc5cc4nc3-c3ccccc3)cc2)CC1 | AXL | cell-free assay | 0.5 µM | remaining signal | 105%
Cn1cc(-c2cccc(N3CCc4c(sc5c4CC(C)(C)C5)C3=O)c2CO)cc(Nc2ccncn2)c1=O | AXL | enzyme activity, inhibitor | 1 µM | inhibition | 3%
